The assay deals with Mus musculus. The experiment in a line: Antiinflammatory activity against xylene-induced ear edema in ICR mouse at 20 mg/kg, po. The assay is classed as functional, organism-based. Further details: dose 20 mg/kg. The gist of the method:
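Mice dosed orally with compound suspended in CMC (2.0 mg/mL), vehicle group given CMC, aspirin in CMC as positive control; 30 min later 0.03 mL xylene applied to both surfaces of right ear, left ear untreated. After 2 h mice killed, 7 mm ear punches weighed; edema = right minus left section weight, expressed as % inhibition. n = 11; ANOVA, p < 0.05.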

The source made the active and inactive calls. No cut-off for these calls is given here.

This note sets out measurements from ChEMBL document CHEMBL1149758, “N-[2-(5,5-dimethyl-1,3-dioxane-2-yl)ethyl]amino acids: their synthesis, anti-inflammatory evaluation and QSAR analysis” (Eur J Med Chem, 2008).

On to `CSCC[C@H](NCCC1OCC(C)(C)CO1)C(=O)O`, for which the outcome was Active.

Consider `CC1(C)COC(CCN2CCC[C@H]2C(=O)O)OC1`, for which the outcome was Active.

Take `CC1(C)COC(CCN[C@@H](CO)C(=O)O)OC1`: the outcome was Active.

`CC(C)C[C@H](NCCC1OCC(C)(C)CO1)C(=O)O`: the outcome was Active.

For `CC1(C)COC(CCN[C@@H](CCCCN)C(=O)O)OC1`, the result was Active.

In the case of `CC1(C)COC(CCN[C@@H](CCC(=O)O)C(=O)O)OC1`, the result was Active.

For `CC1(C)COC(CCNCC(=O)O)OC1`, the outcome was Active.

In the case of `C[C@H](NCCC1OCC(C)(C)CO1)C(=O)O`, the outcome was Active.

Take `CC1(C)COC(CCN[C@@H](CCC(N)=O)C(=O)O)OC1`: the outcome was Active.

Take `CC1(C)COC(CCN[C@@H](CCCNC(=N)N)C(=O)O)OC1`: the result was Active.

On to `CC1(C)COC(CCN[C@@H](Cc2c[nH]cn2)C(=O)O)OC1`, for which the result was Active.

In the case of `C[C@@H](O)[C@H](NCCC1OCC(C)(C)CO1)C(=O)O`, the result was Active.

`CC[C@H](C)[C@H](NCCC1OCC(C)(C)CO1)C(=O)O`: the result was Active.

With `CC1(C)COC(CCN[C@@H](Cc2ccccc2)C(=O)O)OC1`, the result was Active.

Turning to `CC(C)[C@H](NCCC1OCC(C)(C)CO1)C(=O)O`, the result was Active.

As to `CC1(C)COC(CCN[C@@H](CC(N)=O)C(=O)O)OC1`, the result was Active.

With `CC1(C)COC(CCN[C@@H](Cc2c[nH]c3ccccc23)C(=O)O)OC1`, the result was Active.

As for `CC1(C)COC(CCN[C@@H](Cc2ccc(O)cc2)C(=O)O)OC1`, the outcome was Active.

As for `CC1(C)COC(CCN[C@@H](CC(=O)O)C(=O)O)OC1`, the result was Active.
